Columns and labels:
[1] = tested on: CCRF-CEM; assay: Cytotoxicity against human CEM cells after 72 hrs by MTT assay; type: cell-based
In short: (§1)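 Cells seeded at 2500-30 000 per well depending on growth characteristics, preincubated 24 h at 37 °C, 5% CO2. Compounds dissolved in 10% DMSO, added as four-fold dilutions, quadruplicate. 72 h exposure at 37 °C, 5% CO2, 100% humidity. MTT added for 1-4 h, formazan dissolved in 10% aqueous SDS (pH 5.5) overnight at 37 °C, OD 540 nm. Survival relative to control wells; TCS50 taken from dose-response curves.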

[2] = tested on: PC-3; assay: Cytotoxicity against human PC3 cells after 72 hrs by MTT assay; type: cell-based; conditions: PC-3, 72 h; in short: as §1
[3] = Cytotoxicity against human Pgp-positive multidrug-resistant K562-tax cells after 72 hrs by MTT assay; type: ADME, cell-based; in short: as §1
[4] = tested on: HT-29; assay: Cytotoxicity against human HT29 cells after 72 hrs by MTT assay; type: cell-based; conditions: HT-29, 72 h; in short: as §1
[5] = tested on: K562; assay: Cytotoxicity against human K562 cells after 72 hrs by MTT assay; type: cell-based; conditions: K562, 72 h; in short: as §1
[6] = tested on: A549; assay: Cytotoxicity against human A549 cells after 72 hrs by MTT assay; type: cell-based; conditions: A549, 72 h; in short: as §1
[7] = tested on: SK-MEL-2; assay: Cytotoxicity against human SK-MEL-2 cells after 72 hrs by MTT assay; type: cell-based; conditions: SK-MEL-2, 72 h
In short: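 Cells seeded at 2500–30 000/well by growth characteristics, preincubated 24 h at 37 °C, 5% CO2; four-fold dilutions of compound (dissolved in 10% DMSO) added, 72 h exposure at 37 °C, 5% CO2, 100% humidity; quadruplicate. MTT 1–4 h, formazan dissolved in 10% SDS (pH 5.5) overnight, OD 540 nm; survival vs control wells, TCS50 from dose–response curves.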

[8] = Cytotoxicity against human U87-Mg cells after 72 hrs by MTT assay; type: cell-based, U-87MG ATCC; conditions: U-87 MG; in short: as §1
[9] = Cytotoxicity against B2-4 cells after 72 hrs by MTT assay; type: cell-based; conditions: Homo sapiens, B2-4, 72 h; in short: as §1
[10] = tested on: CCRF-CEM; assay: Cytotoxicity against daunorubicin-resistant CEM-DNR-bulk cells after 72 hrs by MTT assay; type: cell-based; conditions: Homo sapiens; in short: as §1

SMILES: CC1(C)CC[C@]23CC[C@]4(C)[C@H](CC[C@@H]5[C@@]6(C)CC[C@H](O)C(C)(C)[C@@H]6CC[C@]54C)[C@H]2[C@H]1OC3 [ALLOBETULIN]
- IC50 [1]: 250 µM

SMILES: CC1(C)CC[C@]23CC[C@]4(C)[C@H](CC[C@@H]5[C@@]6(C)Cc7nc8ccccc8nc7C(C)(C)[C@@H]6CC[C@]54C)[C@H]2[C@H]1OC3
- IC50 [1]: 250 µM

SMILES: C=C(C)[C@@H]1CC[C@]2(C(=O)OCOC(=O)C(C)(C)C)CC[C@]3(C)[C@H](CC[C@@H]4[C@@]5(C)Cc6nccnc6C(C)(C)[C@@H]5CC[C@]43C)[C@@H]12
- IC50 [2]: 250 µM
- IC50 [3]: 149 µM
- IC50 [1]: 232 µM
- IC50 [4]: 250 µM
- IC50 [5]: 100 µM
- IC50 [6]: 51 µM
- IC50 [7]: 250 µM

SMILES: COC(=O)[C@]12CC[C@@H](C(C)C)[C@@H]1[C@H]1CC[C@@H]3[C@@]4(C)Cc5nc6ccccc6nc5C(C)(C)[C@@H]4CC[C@@]3(C)[C@]1(C)CC2
- IC50 [1]: 250 µM

SMILES: C=C(C)[C@@H]1CC[C@]2(CO)CC[C@]3(C)[C@H](CC[C@@H]4[C@@]5(C)Cc6nc7ccccc7nc6C(C)(C)[C@@H]5CC[C@]43C)[C@@H]12
- IC50 [1]: 178 µM

SMILES: CC(C)[C@@H]1CC[C@]2(CO)CC[C@]3(C)[C@H](CC[C@@H]4[C@@]5(C)Cc6nc7ccccc7nc6C(C)(C)[C@@H]5CC[C@]43C)[C@@H]12
- IC50 [1]: 35 µM

SMILES: C=C(C)[C@@H]1CC[C@]2(CO)CC[C@]3(C)[C@H](CC[C@@H]4[C@@]5(C)CC[C@H](O)C(C)(C)[C@@H]5CC[C@]43C)[C@@H]12 [BETULIN]
- IC50 [1]: 250 µM

SMILES: CC(C)[C@@H]1CC[C@]2(C(=O)O)CC[C@]3(C)C(CCC4[C@@]5(C)CC[C@H](O)C(C)(C)C5CC[C@]43C)C12 (some centres undefined) [DIHYDROBETULINIC ACID]
- IC50 [1]: 7 µM

SMILES: CC(=O)OC1CC[C@]2(C)[C@H]3CC[C@H]4C5=C(CC[C@@]4(C)[C@]3(C)CC[C@H]2C1(C)C)c1nccnc1[C@H]5C(C)C (some centres undefined)
- IC50 [1]: 244 µM

SMILES: CC(C)C1=C2CC[C@]3(C)[C@H](CC[C@H]4C5[C@H]6O[C@@]5(CCC6(C)C)CC[C@]43C)[C@@]2(C)c2nccnc21 (some centres undefined)
- IC50 [1]: 250 µM

SMILES: CC(C)[C@@H]1CC[C@]2(CO)CC[C@]3(C)[C@H](CC[C@@H]4[C@@]5(C)Cc6nccnc6C(C)(C)[C@@H]5CC[C@]43C)[C@@H]12
- IC50 [1]: 74 µM

SMILES: C=C(C)[C@@H]1CC[C@]2(C(=O)O)CC[C@]3(C)[C@H](CC[C@@H]4[C@@]5(C)Cc6nc7ccccc7nc6C(C)(C)[C@@H]5CC[C@]43C)[C@@H]12
- IC50 [2]: 64 µM
- IC50 [3]: 118 µM
- IC50 [1]: 42 µM
- IC50 [4]: 96 µM
- IC50 [5]: 86 µM
- IC50 [6]: 48 µM
- IC50 [7]: 192 µM

SMILES: C=C(C)[C@@H]1CC[C@]2(C(=O)OCOC(C)=O)CC[C@]3(C)[C@H](CC[C@@H]4[C@@]5(C)Cc6nccnc6C(C)(C)[C@@H]5CC[C@]43C)[C@@H]12
- IC50 [2]: 35 µM
- IC50 [3]: 35 µM
- IC50 [1]: 12 µM
- IC50 [4]: 77 µM
- IC50 [5]: 2 µM
- IC50 [6]: 1 µM
- IC50 [7]: 69 µM

SMILES: C=C(C)[C@@H]1CC[C@]2(C(=O)OC)CC[C@]3(C)[C@H](CC[C@@H]4[C@@]5(C)CCC(=O)C(C)(C)[C@@H]5CC[C@]43C)[C@@H]12 [METHYL BETULONATE]
- IC50 [1]: 250 µM

SMILES: CC(C)[C@@H]1CC[C@]2(C(=O)O)CC[C@]3(C)[C@H](CC[C@@H]4[C@@]5(C)CCC(=O)C(C)(C)[C@@H]5CC[C@]43C)[C@@H]12 [DIHYDROBETULONIC ACID]
- IC50 [1]: 2 µM

SMILES: CC1(C)CC[C@]23CC[C@]4(C)[C@H](CC[C@@H]5[C@@]6(C)Cc7nccnc7C(C)(C)[C@@H]6CC[C@]54C)[C@H]2[C@H]1OC3
- IC50 [1]: 250 µM

SMILES: COC(=O)[C@]12CC[C@@H](C(C)C)[C@@H]1[C@H]1CC[C@@H]3[C@@]4(C)CCC(=O)C(C)(C)[C@@H]4CC[C@@]3(C)[C@]1(C)CC2 [METHYL DIHYDROBETULONATE]
- IC50 [1]: 173 µM

SMILES: COC(=O)[C@@]12CC[C@]3(C)[C@@H](CC[C@@H]4[C@@]5(C)CCC(OC(C)=O)C(C)(C)[C@@H]5CC[C@]43C)C1=C(C(C)C)c1nccnc12 (some centres undefined)
- IC50 [1]: 250 µM

SMILES: COC(=O)[C@@]12CC[C@]3(C)[C@H](CC[C@@H]4[C@@]5(C)CCC(OC(C)=O)C(C)(C)[C@@H]5CC[C@]43C)C1=C(C(C)C)c1nc3ccccc3nc12 (some centres undefined)
- IC50 [1]: 192 µM

SMILES: CC1(C)CC[C@]23CC[C@]4(C)[C@H](CC[C@@H]5[C@@]6(C)CCC(=O)C(C)(C)[C@@H]6CC[C@]54C)[C@H]2[C@H]1O3 [ALLOBETULONE]
- IC50 [1]: 250 µM

SMILES: C=C(C)[C@@H]1CC[C@]2(C(=O)O)CC[C@]3(C)[C@H](CC[C@@H]4[C@@]5(C)CCC(=O)C(C)(C)[C@@H]5CC[C@]43C)[C@@H]12 [BETUNOLIC ACID]
- IC50 [2]: 15 µM
- IC50 [3]: 17 µM
- IC50 [1]: 20 µM
- IC50 [8]: 159 µM
- IC50 [4]: 17 µM
- IC50 [5]: 6 µM
- IC50 [6]: 15 µM
- IC50 [7]: 26 µM

SMILES: CC(C)[C@@H]1CC[C@]2(C(=O)O)CC[C@]3(C)[C@H](CC[C@@H]4[C@@]5(C)Cc6nc7ccccc7nc6C(C)(C)[C@@H]5CC[C@]43C)[C@@H]12
- IC50 [2]: 103 µM
- IC50 [9]: 99 µM
- IC50 [3]: 117 µM
- IC50 [1]: 124 µM
- IC50 [8]: 148 µM
- IC50 [4]: 123 µM
- IC50 [10]: 198 µM
- IC50 [5]: 113 µM
- IC50 [6]: 122 µM

SMILES: C=C(C)[C@@H]1CC[C@]2(CO)CC[C@]3(C)[C@H](CC[C@@H]4[C@@]5(C)Cc6nccnc6C(C)(C)[C@@H]5CC[C@]43C)[C@@H]12
- IC50 [1]: 101 µM

SMILES: CC(=O)OC[C@@]12CC[C@]3(C)[C@H](CC[C@@H]4[C@@]5(C)CC[C@H](OC(C)=O)C(C)(C)[C@@H]5CC[C@]43C)C1=C(C(C)C)C(=O)C2=O
- IC50 [2]: 208 µM
- IC50 [3]: 250 µM
- IC50 [1]: 250 µM
- IC50 [4]: 250 µM
- IC50 [5]: 250 µM
- IC50 [6]: 103 µM
- IC50 [7]: 170 µM

SMILES: CC(C)C1=C2CC[C@]3(C)[C@H](CC[C@@H]4[C@H]5[C@H]6O[C@@]5(CCC6(C)C)CC[C@]43C)[C@@]2(C)C(=O)C1=O
- IC50 [1]: 250 µM

SMILES: CC(=O)OC[C@@]12CC[C@]3(C)[C@@H](CC[C@@H]4[C@@]5(C)CCC(OC(C)=O)C(C)(C)[C@@H]5CC[C@]43C)C1=C(C(C)C)c1nc3ccccc3nc12 (some centres undefined)
- IC50 [2]: 233 µM
- IC50 [3]: 234 µM
- IC50 [1]: 106 µM
- IC50 [4]: 229 µM
- IC50 [5]: 70 µM
- IC50 [6]: 101 µM
- IC50 [7]: 231 µM

SMILES: COC(=O)[C@@]12CC[C@]3(C)[C@H](CC[C@@H]4[C@@]5(C)CC[C@H](OC(C)=O)C(C)(C)[C@@H]5CC[C@]43C)C1=C(C(C)C)C(=O)C2=O
- IC50 [2]: 14 µM
- IC50 [3]: 9 µM
- IC50 [1]: 16 µM
- IC50 [8]: 74 µM
- IC50 [4]: 7 µM
- IC50 [10]: 5 µM
- IC50 [5]: 6 µM
- IC50 [6]: 13 µM
- IC50 [7]: 14 µM

SMILES: C=C(C)[C@@H]1CC[C@]2(C(=O)O)CC[C@]3(C)[C@H](CC[C@@H]4[C@@]5(C)CC[C@H](O)C(C)(C)[C@@H]5CC[C@]43C)[C@@H]12 [BETULINIC ACID]
- IC50 [1]: 30 µM

SMILES: C=C(C)[C@@H]1CC[C@]2(C(=O)OC)CC[C@]3(C)[C@H](CC[C@@H]4[C@@]5(C)Cc6nccnc6C(C)(C)[C@@H]5CC[C@]43C)[C@@H]12
- IC50 [1]: 250 µM

SMILES: CC(C)C1=C2CC[C@]3(C)[C@H](CC[C@@H]4[C@H]5[C@H]6O[C@@]5(CCC6(C)C)CC[C@]43C)[C@@]2(C)c2nc3ccccc3nc21
- IC50 [1]: 250 µM

SMILES: CC(=O)OC[C@@]12CC[C@]3(C)[C@H](CC[C@@H]4[C@@]5(C)CCC(OC(C)=O)C(C)(C)[C@@H]5CC[C@]43C)C1=C(C(C)C)c1nccnc12 (some centres undefined)
- IC50 [1]: 215 µM

— ChEMBL document CHEMBL1142126, “Triterpenoid pyrazines and benzopyrazines with cytotoxic activity” (J Nat Prod, 2007)
